Test results reported in ChEMBL document CHEMBL1138354, “2-(2'-((dimethylamino)methyl)-4'-(fluoroalkoxy)-phenylthio)benzenamine derivatives as serotonin transporter imaging agents” (J Med Chem, 2007).

Experiments:
Bone [1] = experiment: Biodistribution in iv dosed rat bone after 30 mins; type: ADME, organism-based, Bone element; conditions: in vivo, 0.5 h
In short: (§1)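 [18F]-labeled tracer was given to rats under isoflurane anesthesia: 0.2 ml sterile water with 1 mg/mL BSA and 10–100 μCi, into the femoral vein. Three rats per group. Animals were killed by cervical dislocation under anesthesia at the stated time. Organs were removed, weighed and counted. Uptake was calculated as percent dose against a 1% aliquot of the injected dose counted alongside.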

Nucleic Acid [2] = experiment: Ratio of drug level in hypothalamus to cerebellum in rat after 120 mins; type: ADME, tissue-based; conditions: in vivo, 2 h
In short: (§2)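 Rats, 3 per group, given ¹⁸F tracer (10–100 μCi, 0.2 ml sterile water with 1 mg/mL BSA) into the femoral vein under isoflurane. Brain regions, including hypothalamus, striatum and cerebellum, dissected, weighed and counted. % dose/g calculated against a 1% diluted aliquot of the dose. Region/cerebellum ratio is region %dose/g divided by cerebellum %dose/g. SD of the ratio propagated from both means and SDs.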

Nucleic Acid [3] = experiment: Ratio of drug level in striatum to cerebellum in rat assessed as radioactivity after 30 mins; type: ADME, tissue-based; conditions: in vivo, 0.5 h
In short: (§3)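 Groups of three normal rats under isoflurane received the [18F] tracer (10–100 μCi in 0.2 ml sterile water containing 1 mg/mL BSA) into the femoral vein. They were killed by cervical dislocation under anesthesia at the stated time. Cortex, striatum, hippocampus, hypothalamus and cerebellum were dissected, weighed and gamma-counted. %dose/g was set against a 100-fold diluted dose aliquot, and each region was divided by cerebellum.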

Kidney [4] = experiment: Biodistribution in iv dosed rat kidney after 240 mins; type: ADME, organism-based; conditions: in vivo, 4 h; in short: as §1
Liver [5] = experiment: Biodistribution in iv dosed rat liver after 2 mins; type: ADME, organism-based; conditions: in vivo; in short: as §1
Liver [6] = experiment: Biodistribution in iv dosed rat liver after 240 mins; type: ADME, organism-based; conditions: in vivo, 4 h; in short: as §1
Striatum [7] = experiment: Biodistribution in iv dosed rat striatum assessed as radioactivity after 60 mins; type: ADME, organism-based; conditions: in vivo, 1 h
Brain = experiment: Biodistribution in iv dosed rat brain after 60 mins; type: ADME, organism-based; conditions: in vivo, 1 h; in short: as §1
Bone [8] = experiment: Biodistribution in iv dosed rat bone after 240 mins; type: ADME, organism-based, Bone element; conditions: in vivo, 4 h; in short: as §1
Nucleic Acid [9] = experiment: Ratio of drug level in hippocampus to cerebellum in rat assessed as radioactivity after 60 mins; type: ADME, tissue-based; conditions: in vivo, 1 h
Zone of skin [10] = experiment: Biodistribution in iv dosed rat skin after 2 mins; type: ADME, organism-based; conditions: in vivo
Muscle tissue = experiment: Biodistribution in iv dosed rat muscle after 240 mins; type: ADME, organism-based; conditions: in vivo, 4 h; in short: as §1
Kidney [11] = experiment: Biodistribution in iv dosed rat kidney after 60 mins; type: ADME, organism-based; conditions: in vivo, 1 h; in short: as §1
Nucleic Acid [12] = experiment: Ratio of drug level in hippocampus to cerebellum in rat assessed as radioactivity after 120 mins; type: ADME, tissue-based; conditions: in vivo, 2 h; in short: as §3
Nucleic Acid [13] = experiment: Ratio of drug level in striatum to cerebellum in rat assessed as radioactivity after 60 mins; type: ADME, tissue-based; conditions: in vivo, 1 h
Blood [14] = experiment: Biodistribution in iv dosed rat blood after 30 mins; type: ADME, organism-based; conditions: in vivo, 0.5 h; in short: as §1
Spleen = experiment: Biodistribution in iv dosed rat spleen after 240 mins; type: ADME, organism-based; conditions: in vivo, 4 h
Zone of skin [15] = experiment: Biodistribution in iv dosed rat skin after 60 mins; type: ADME, organism-based; conditions: in vivo, 1 h
Blood [16] = experiment: Biodistribution in iv dosed rat blood after 240 mins; type: ADME, organism-based; conditions: in vivo, 4 h; in short: as §1
Nucleic Acid [17] = experiment: Ratio of drug level in striatum to cerebellum in rat assessed as radioactivity after 240 mins; type: ADME, tissue-based; conditions: in vivo, 4 h
Nucleic Acid [18] = experiment: Ratio of drug level in hippocampus to cerebellum in rat assessed as radioactivity after 30 mins; type: ADME, tissue-based; conditions: in vivo, 0.5 h; in short: as §3
Nucleic Acid [19] = experiment: Ratio of drug level in cortex to cerebellum in rat assessed as radioactivity after 240 mins; type: ADME, tissue-based; conditions: in vivo, 4 h
Zone of skin [20] = experiment: Biodistribution in iv dosed rat skin after 120 mins; type: ADME, organism-based; conditions: in vivo, 2 h
In short: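 Rats, 3 per group, under isoflurane. ¹⁸F tracer (10–100 μCi) in 0.2 ml sterile water with 1 mg/mL BSA injected into the femoral vein. Killed by cervical dislocation under anesthesia at the stated time. Organs removed, weighed and counted. % dose/organ calculated against counts of a 1% diluted aliquot of the injected dose.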

Bone [21] = experiment: Biodistribution in iv dosed rat bone after 120 mins; type: ADME, organism-based, Bone element; conditions: in vivo, 2 h; in short: as §1
Blood [22] = experiment: Biodistribution in iv dosed rat blood after 2 mins; type: ADME, organism-based; conditions: in vivo; in short: as §1
Nucleic Acid [23] = experiment: Ratio of drug level in hypothalamus to cerebellum in rat after 2 mins; type: ADME, tissue-based; conditions: in vivo
Nucleic Acid [24] = experiment: Ratio of drug level in hypothalamus to cerebellum in rat after 30 mins; type: ADME, tissue-based; conditions: in vivo, 0.5 h; in short: as §2
Nucleic Acid [25] = experiment: Ratio of drug level in hippocampus to cerebellum in rat assessed as radioactivity after 240 mins; type: ADME, tissue-based; conditions: in vivo, 4 h
Striatum [26] = experiment: Biodistribution in iv dosed rat striatum assessed as radioactivity after 240 mins; type: ADME, organism-based; conditions: in vivo, 4 h
Heart = experiment: Biodistribution in iv dosed rat heart after 30 mins; type: ADME, organism-based; conditions: in vivo, 0.5 h; in short: as §1
Liver [27] = experiment: Biodistribution in iv dosed rat liver after 120 mins; type: ADME, organism-based; conditions: in vivo, 2 h; in short: as §1

Drug uptake (Bone [1]): 7.11 %ID
Ratio (Nucleic Acid [2]): 7.83
Ratio (Nucleic Acid [3]): 2.69
Drug uptake (Kidney [4]): 1.94 %ID
Drug uptake (Liver [5]): 9.9 %ID
Drug uptake (Liver [6]): 2.26 %ID
Drug uptake (Striatum [7]): 0.7 % ID/g
Drug uptake (Brain): 1.21 %ID
Drug uptake (Bone [8]): 3.3 %ID
Ratio (Nucleic Acid [9]): 3.75
Drug uptake (Zone of skin [10]): 8.78 %ID
Drug uptake (Muscle tissue): 2.28 %ID
Drug uptake (Kidney [11]): 4.04 %ID
Ratio (Nucleic Acid [12]): 3.71
Ratio (Nucleic Acid [13]): 3.87
Drug uptake (Blood [14]): 4.74 %ID
Drug uptake (Spleen): 0.09 %ID
Drug uptake (Zone of skin [15]): 8.44 %ID
Drug uptake (Blood [16]): 1.74 %ID
Ratio (Nucleic Acid [17]): 2.72
Ratio (Nucleic Acid [18]): 2.59
Ratio (Nucleic Acid [19]): 2.44
Drug uptake (Zone of skin [20]): 4.32 %ID
Drug uptake (Bone [21]): 2.92 %ID
Drug uptake (Blood [22]): 11.86 %ID
Ratio (Nucleic Acid [23]): 1.28
Ratio (Nucleic Acid [24]): 3.79
Ratio (Nucleic Acid [25]): 2.14
Drug uptake (Striatum [26]): 0.08 % ID/g
Drug uptake (Heart): 0.17 %ID
Drug uptake (Liver [27]): 7.68 %ID
SMILES: CN(C)Cc1cc(OCC[18F])ccc1Sc1ccccc1N
